Values after ≈ are worked out from the molar mass of the structure shown. Active and inactive are the calls of the source. The rule behind the calls is not given here.
Tests used:
hERG (KCNH2) = hERG (KCNH2) (Homo sapiens, UniProt Q12809); assay: Inhibition of human ERG expressed in CHL cells assessed as tail current at 10 uM after 7 mins by patch clamp assay relative to control; type: cell-based; conditions: CHL cells expressing human ERG
Plasmodium falciparum [1] = assay: Antimalarial activity against chloroquine-resistant Plasmodium falciparum W2 assessed as growth inhibition after 18 hrs by [3H]-hypoxanthine uptake assay; type: functional, organism-based
Method in brief: (§1)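 P. falciparum clones D6, W2 and TM91C235; modified semiautomated microdilution. Compounds in DMSO, diluted in RPMI 1640 with 10% human plasma, tested over (1.56-100) x 10^-9 M; final DMSO 0.25-0.5%. Inoculum 0.5% parasitemia, 1% hematocrit. 24 h incubation, then [3H]-hypoxanthine added, further 18 h. Harvested and read by scintillation counting; IC50 by nonlinear regression.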

HepG2 = assay: Cytotoxicity against human HepG2 cells after 48 hrs by MTT assay; type: cell-based; conditions: HepG2, 48 h
Method in brief: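 HepG2 cells in supplemented MEM, plated at 9570 cells/well in 384-well format and incubated overnight at 37 °C, 5% CO2. Twelve duplicate 1.6-fold dilutions, 57–10,000 ng/ml, incubated 48 h. MTT added for 1 h at room temperature in the dark, formazan dissolved in acidified isopropanol, absorbance read. IC50 by sigmoidal variable-slope nonlinear regression; tryptanthrin control.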

[2] = Half life in mouse liver microsomes at 1 uM by LC/MS analysis; type: ADME
Method in brief: (§2)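 Compound at 1 µM final, diluted from […], with 0.5 mg/mL pooled human or mouse liver microsomes, NADP, MgCl2 and 0.1 M PBS pH 7.4. Reaction started with 1 U/mL G6PD and shaken at 37 °C. Aliquots quenched in cold acetonitrile at 0, 10, 20, 30 and 60 min and quantified by LC/MS. Half-life from log plot of total ion chromatogram area remaining.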

[3] = Half life in human liver microsomes at 1 uM by LC/MS analysis; type: ADME; method in brief: as §2
Plasmodium falciparum [4] = assay: Antimalarial activity against chloroquine-sensitive Plasmodium falciparum D6 assessed as growth inhibition after 18 hrs by [3H]-hypoxanthine uptake assay; type: functional, organism-based; method in brief: as §1
Plasmodium falciparum [5] = assay: Antimalarial activity against chloroquine-resistant Plasmodium falciparum C235 assessed as growth inhibition after 18 hrs by [3H]-hypoxanthine uptake assay; type: functional, organism-based; method in brief: as §1
Plasmodium berghei [6] = assay: Antimalarial activity against erythrocytic stage of chloroquine resistant Plasmodium berghei ANKA infected in mouse assessed as cure rate at 120 mg/kg, po qd administered on day 3, 4 and 5 post infection measured 3 times per week for 30 days, starting from day 3 by Thompson test; type: functional, organism-based; parameters: dose 120 mg/kg
Method in brief: (§3)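 Male mice of 16-20 g inoculated intraperitoneally with 5 x 10^6 erythrocytes infected with CQ-resistant P. berghei ANKA. Drug given orally as a suspension once daily on days 3, 4 and 5 post-infection, five mice per dose. Blood films from day 3, three times weekly for 30 days. Cure means parasite-negative on day 30 or surviving 30 days. Mice losing >20% body weight sacrificed.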

Mus musculus = assay: Toxicity in mouse infected with erythrocytic stage of chloroquine resistant Plasmodium berghei ANKA up to 160 mg/kg, po qd administered on day 3, 4 and 5 post infection measured over 30 days; type: organism-based, Erythrocyte; parameters: dose 160 mg/kg, route oral; conditions: in vivo, 720 h
Method in brief: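 Male mice of 16-20 g infected intraperitoneally with CQ-resistant P. berghei ANKA (5 x 10^6 infected erythrocytes). Oral dosing once daily on days 3-5, five mice per group. Animals followed for 30 days by blood films; mice losing >20% body weight sacrificed.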

Plasmodium berghei [7] = assay: Antimalarial activity against erythrocytic stage of chloroquine resistant Plasmodium berghei ANKA infected in mouse assessed as cure rate at 160 mg/kg, po qd administered on day 3, 4 and 5 post infection measured 3 times per week for 30 days, starting from day 3 by Thompson test; type: functional, organism-based; parameters: dose 160 mg/kg; method in brief: as §3

Sequence of hERG (KCNH2) (Q12809 whole entry): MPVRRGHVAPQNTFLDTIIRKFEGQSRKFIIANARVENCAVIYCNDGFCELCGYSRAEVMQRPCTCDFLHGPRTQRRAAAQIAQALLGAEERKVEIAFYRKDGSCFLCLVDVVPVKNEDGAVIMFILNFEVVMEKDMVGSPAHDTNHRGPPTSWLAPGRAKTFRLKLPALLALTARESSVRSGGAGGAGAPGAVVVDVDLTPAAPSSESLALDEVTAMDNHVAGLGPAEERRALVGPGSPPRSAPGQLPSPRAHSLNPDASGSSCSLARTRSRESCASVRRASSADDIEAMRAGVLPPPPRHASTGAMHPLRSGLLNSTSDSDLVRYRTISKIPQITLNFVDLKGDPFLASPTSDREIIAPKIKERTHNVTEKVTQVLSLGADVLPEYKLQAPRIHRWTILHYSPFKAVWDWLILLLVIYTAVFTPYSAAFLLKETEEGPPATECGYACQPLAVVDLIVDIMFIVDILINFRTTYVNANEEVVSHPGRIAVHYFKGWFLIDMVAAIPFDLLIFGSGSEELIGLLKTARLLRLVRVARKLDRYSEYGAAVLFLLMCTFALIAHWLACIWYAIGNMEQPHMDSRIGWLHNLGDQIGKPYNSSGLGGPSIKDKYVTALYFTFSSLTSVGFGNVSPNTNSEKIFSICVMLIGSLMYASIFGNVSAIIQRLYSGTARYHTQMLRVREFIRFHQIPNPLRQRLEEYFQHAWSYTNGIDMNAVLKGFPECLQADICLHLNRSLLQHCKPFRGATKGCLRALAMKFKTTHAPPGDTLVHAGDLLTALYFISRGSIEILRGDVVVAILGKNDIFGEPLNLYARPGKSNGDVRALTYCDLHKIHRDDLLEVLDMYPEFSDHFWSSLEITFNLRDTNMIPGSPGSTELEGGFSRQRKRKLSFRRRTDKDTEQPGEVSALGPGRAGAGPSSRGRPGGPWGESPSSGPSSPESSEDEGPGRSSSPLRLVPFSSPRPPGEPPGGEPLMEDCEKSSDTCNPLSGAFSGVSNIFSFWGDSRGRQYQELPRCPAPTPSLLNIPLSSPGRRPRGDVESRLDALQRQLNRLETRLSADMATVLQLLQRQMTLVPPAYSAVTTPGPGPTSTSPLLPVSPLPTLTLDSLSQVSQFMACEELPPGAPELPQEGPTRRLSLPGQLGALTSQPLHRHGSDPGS

Row | SMILES | inhibition at 7 min, 10 µM (hERG (KCNH2)) | IC50 (Plasmodium falciparum [1]) | IC50 (HepG2) | half-life at 1 µM [2] | half-life at 1 µM [3] | IC50 (Plasmodium falciparum [4]) | IC50 (Plasmodium falciparum [5]) | Activity (Plasmodium berghei [6]) | Activity (Mus musculus) | Activity (Plasmodium berghei [7])
1 | CCCCN(CCCC)CCC(O)c1cc2c(Cl)cc(Cl)cc2c2cc(C(F)(F)F)ccc12 (stereo not drawn) [HALOFANTRINE] | 100% | – | – | – | – | – | – | – | – | –
2 | CCN(CC)CCCN/C(C)=N\c1ccnc2cc(Cl)ccc12 | – | 226 nM | > 10 µg/mL | > 60 min | > 60 min | 138 nM | 133 nM | – | – | –
3 | COc1ccc2nc3cc(Cl)ccc3c(N/C(=N/CCCN3CCCCC3)C(C)C)c2n1 | 69.6% | 3.96 nM | 2.01 µg/mL (≈ 4.42 µM) | 8 min | 9 min | 1.1 nM | 1.94 nM | – | – | –
4 | CCN(CC)CCC/N=C(\C)Nc1c2ccc(Cl)cc2nc2ccc(OC)nc12 | 100% | 41 nM | 2.06 µg/mL (≈ 4.97 µM) | 29 min | 33 min | 17.6 nM | 26.6 nM | Active | Non-toxic | –
5 | CN(C)CCC/N=C(\c1ccccc1)N(CCCN(C)C)c1ccnc2cc(Cl)ccc12 | 16.4% | 121 nM | 5.77 µg/mL (≈ 12.8 µM) | > 60 min | > 60 min | 7.1 nM | 45.4 nM | – | – | –
6 | CCN(CC)CCC/N=C(/Nc1c2ccc(Cl)cc2nc2ccc(OC)nc12)C(C)C | 86.5% | 8.8 nM | 2.06 µg/mL (≈ 4.67 µM) | 22 min | 20 min | 2 nM | 3.8 nM | – | – | –
7 | CC(C)/C(=N/c1ccnc2cc(Cl)ccc12)NCCCN1CCCCC1 | 74.5% | 91 nM | > 24.2 µg/mL | 43 min | 29 min | 34 nM | 56 nM | – | Non-toxic | Active
8 | CCN(CC)CCC/N=C(\c1cccnc1)N(CCCN(CC)CC)c1ccnc2cc(Cl)ccc12 | – | 383 nM | 2.94 µg/mL (≈ 5.78 µM) | > 60 min | > 60 min | 34.8 nM | 290 nM | – | – | –
9 | CCN(CC)CCC/N=C(/N=c1\ccn(CCCN(CC)CC)c2cc(Cl)ccc12)c1cccnc1 | – | 3920 nM | 14.1 µg/mL (≈ 27.7 µM) | > 60 min | > 60 min | 2500 nM | 2660 nM | – | – | –
10 | CCN(CC)CCCN/C(=N\c1ccnc2cc(Cl)ccc12)c1cccnc1 | 101% | 203 nM | 7.87 µg/mL (≈ 19.9 µM) | > 60 min | 36 min | 38.9 nM | 79.5 nM | – | – | –
11 | CCN(CC)CCCCCN/C(C)=N\c1ccnc2cc(Cl)ccc12 | – | 455 nM | 12.5 µg/mL (≈ 34.5 µM) | > 60 min | 56 min | 125 nM | 175 nM | – | – | –
12 | COc1ccc2nc3cc(Cl)ccc3c(N/C(=N/CCCN3CCCCC3)c3ccccc3)c2n1 | 80% | 3.3 nM | 2.56 µg/mL (≈ 5.25 µM) | 12 min | 9 min | 5.1 nM | 4.3 nM | Active | Non-toxic | –
13 | CC(C)/C(=N/c1ccnc2cc(Cl)ccc12)NC1CCN(Cc2ccccc2)CC1 | 51.8% | 58.7 nM | 5.15 µg/mL (≈ 12.2 µM) | 30 min | 25 min | 15 nM | 30.9 nM | – | – | –
14 | CCN(CC)CCCCN/C(=N\c1ccnc2cc(Cl)ccc12)C(C)C | 54.6% | 254 nM | 5.01 µg/mL (≈ 13.4 µM) | 42 min | 55 min | 61 nM | 125 nM | – | Non-toxic | Active
15 | C/C(=N/c1ccnc2cc(Cl)ccc12)NCCCN1CCOCC1 | – | 295 nM | > 30.3 µg/mL | 22 min | 25 min | 327 nM | 578 nM | – | – | –
16 | C/C(=N/c1ccnc2cc(Cl)ccc12)NCCC1CCN(c2ccncc2)CC1 | – | 193 nM | 6.73 µg/mL (≈ 16.5 µM) | > 60 min | > 60 min | 36.4 nM | 64 nM | – | – | –

Row | SMILES | inhibition at 7 min, 10 µM (hERG (KCNH2)) | IC50 (Plasmodium falciparum [1]) | IC50 (HepG2) | half-life at 1 µM [2] | half-life at 1 µM [3] | IC50 (Plasmodium falciparum [4]) | IC50 (Plasmodium falciparum [5]) | Activity (Plasmodium berghei [6]) | Activity (Mus musculus) | Activity (Plasmodium berghei [7])
17 | CCN(CC)CCC/N=C(/Nc1c2ccc(Cl)cc2nc2ccc(OC)nc12)c1ccccc1 | – | 5.6 nM | 3.7 µg/mL (≈ 7.77 µM) | 26 min | 16 min | 1.7 nM | 2.8 nM | – | – | –
18 | COc1ccc2nc3cc(Cl)ccc3c(N(CCCN(C)C)/C(C)=N/CCCN(C)C)c2n1 | 18.3% | 80.8 nM | 1.7 µg/mL (≈ 3.6 µM) | > 60 min | > 60 min | 11.7 nM | 51 nM | – | – | –
19 | OC(c1cc(C(F)(F)F)nc2c(C(F)(F)F)cccc12)C1CCCCN1 (stereo not drawn) [MEFLOQUINE] | 95% | – | – | – | – | – | – | – | – | –
20 | CCN(CC)CCC/N=C(\c1ccccc1)N(CCCN(CC)CC)c1ccnc2cc(Cl)ccc12 | 21.9% | 76.8 nM | 4.09 µg/mL (≈ 8.05 µM) | > 60 min | > 60 min | 6.1 nM | 33.7 nM | – | – | –
21 | Clc1ccc2c(/N=C(\NCCCN3CCCCC3)c3ccccc3)ccnc2c1 | 93% | 15.7 nM | 5.12 µg/mL (≈ 12.6 µM) | 18 min | 12 min | 5.2 nM | 5.7 nM | – | – | –
22 | CCN(CC)CCN/C(C)=N\c1ccnc2cc(Cl)ccc12 | – | 296 nM | 1.32 µg/mL (≈ 4.15 µM) | 18 min | 26 min | 189 nM | 182 nM | – | – | –
23 | CCN(CC)CCCC(C)Nc1ccnc2cc(Cl)ccc12 (stereo not drawn) [CHLOROQUINE] | 71% | – | 12 µg/mL (≈ 37.6 µM) | > 60 min | > 60 min | – | – | – | – | Active
24 | CCN(CC)CCCN(CCCN(CC)CC)/C(=N\c1c2ccc(Cl)cc2nc2ccc(OC)nc12)C(C)C | 32.5% | 6.1 nM | 0.668 µg/mL (≈ 1.2 µM) | > 60 min | > 60 min | 1.1 nM | 3.2 nM | – | – | –
25 | CCN(CC)CCCN(CCCN(CC)CC)/C(C)=N\c1ccnc2cc(Cl)ccc12 | 16.2% | 121 nM | 3 µg/mL (≈ 6.73 µM) | > 60 min | > 60 min | 15 nM | 33.9 nM | – | – | –
26 | C/C(=N/c1ccnc2cc(Cl)ccc12)NC1CCN(C)CC1 | – | 275 nM | > 30.3 µg/mL | > 60 min | > 60 min | 76 nM | 89 nM | – | – | –
27 | O=C1c2ccccc2-n2c1nc1ccccc1c2=O [TRYPTANTHRIN] | – | – | 0.305 µg/mL (≈ 1.23 µM) | – | – | – | – | – | – | –
28 | C/C(=N/c1ccnc2cc(Cl)ccc12)NCCc1ccncc1 | – | 617 nM | 11.3 µg/mL (≈ 34.7 µM) | 13 min | 47 min | 920 nM | 719 nM | – | – | –
29 | Clc1ccc2c(N(CCCN3CCCCC3)/C(=N/CCCN3CCCCC3)c3ccccc3)ccnc2c1 | 21.7% | 16 nM | 2.45 µg/mL (≈ 4.6 µM) | > 60 min | 31 min | 1.9 nM | 6.95 nM | – | – | –
30 | CCN(CC)CCN/C(=N\c1ccnc2cc(Cl)ccc12)C(C)C | – | 97 nM | 12.7 µg/mL (≈ 36.6 µM) | 12 min | > 60 min | 54 nM | 52 nM | – | Toxic | Active
31 | CCN(CC)CCC/N=C(/Nc1c2ccc(Cl)cc2nc2ccc(OC)nc12)c1cccnc1 | 63% | 20.6 nM | 8.6 µg/mL (≈ 18 µM) | 29 min | 32 min | 7.2 nM | 8.2 nM | – | – | –
32 | COc1ccc2nc3cc(Cl)ccc3c(N/C(=N/CCCN(C)C)C(C)C)c2n1 | 72.1% | 9.7 nM | 3.56 µg/mL (≈ 8.6 µM) | 46 min | 33 min | 2.2 nM | 4.3 nM | – | – | –
